Measurements reported in ChEMBL document CHEMBL1131767, “Substituted coumarins as esterase-sensitive prodrug moieties with improved release rates” (Bioorg Med Chem Lett, 1999).

Tests used:
[1] = Compound was evaluated for the half life; assay type: ADME
Outline: (§1)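 Porcine liver esterase (PLE), about 1 unit/mL, incubated with the model prodrug in 0.05 M phosphate buffer at pH 7.4 and 37 ± 0.5 °C. Amine release was followed by UV. The pseudo-first-order rate constant (kobs, min⁻¹) and the half-life (min) are reported.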

Sus scrofa = species: Sus scrofa; experiment: Pseudo first order rate constant to release model amine drug after esterase catalyzed hydrolysis at an enzyme concentration of 1 unit/mL; outline: as §1

SMILES | half-life [1] [min] | K obs x10e2 (Sus scrofa) [min⁻¹]
CCN(CC)C(=O)/C=C\c1ccccc1OC(C)=O | 188 | 0.37
CC(=O)Oc1ccccc1/C=C\C(=O)N(C)Cc1ccccc1 | 32.5 | 2.13
CCN(CC)C(=O)/C=C\c1c(C)ccc(C)c1OC(C)=O | 11.4 | 6.1
CC(=O)Oc1cc(C)cc(C)c1/C=C\C(=O)N(C)Cc1ccccc1 | 6.3 | 11
CCN(CC)C(=O)/C=C\c1c(C)cc(C)cc1OC(C)=O | 18.8 | 3.7
CC(=O)Oc1c(C)ccc(C)c1/C=C\C(=O)N(C)Cc1ccccc1 | 4.8 | 14.4
